Source: the EternaBench riboswitch data

Test system: MS2 coat protein
Experiment: apparent Kd, MS2 coat protein; higher = weaker binding; RNA-MaP array; FMN 200 µM where present
How it was run: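 Each design was made on Illumina sequencing-chip clusters by stalled E. coli RNA polymerase and titrated with SNAP-549-labelled MS2 coat protein from 0.7 or 1.5 nM, doubling to 3 µM, in the absence and then the presence of constant ligand. The buffer was 100 mM Tris-HCl pH 7.5, 80 mM KCl, 4 mM MgCl2, BSA, DTT, yeast tRNA and Tween-20. The apparent Kd is the median of filtered per-cluster fits of binding curves, with green signal normalised to red-channel RNA signal and control-cluster median Fmax.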

[1] = designed as: ON switch for flavin mononucleotide, no ligand
[2] = ligand present: flavin mononucleotide, designed as: ON switch for flavin mononucleotide
[3] = designed as: OFF switch for flavin mononucleotide, no ligand
[4] = ligand present: flavin mononucleotide, designed as: OFF switch for flavin mononucleotide

Sequence | apparent Kd [1] [nM] | apparent Kd [2] [nM] | apparent Kd [3] [nM] | apparent Kd [4] [nM]
CGUUAAUAUCGAGGAUAUGUCUAGACACAUGAGGAUCACCCAUGUAUGUGUAUAGAAGGCGAUAUUAACAGCAUGUUACAUCCC | 46.6 | 18.8 | – | –
CGUUGAUGAGGAUAUCGAUGUUAGUACAUGAGGAUCACCCAUGUUAUCCAAGUGUCGUUUCGAGAAGGUAUUGGAC | – | – | 216 | 348
CUAAAGCAUGUAGGAUAUGCGUGGCGAAGCUAUGCAGAAGGACAUGAGGAUCACCCAUGUCUUUCCGUCUGCGUACAGACGGAA | – | – | 19.1 | 52.4
CUAAAUCAUGUAGGAUAUGCAUGGCGAAGCUACGCAGAAGGACAUGAGGAUCACCCAUGUCAGAACGUCUGCGUUCAGACGUUG | – | – | 17.7 | 58
CUAAAUCAUGUAGGAUAUGCAUGGCGAAGCUACGCAGAAGGACAUGAGGAUCACCCAUGUCAGUACGUCUGCGUACAGACGUUG | – | – | 14.3 | 19.1
CUAAGGGAUUGCUCGAAGACAUGAGGAUCACCCAUGUAGGCGAGAAGGGCGGCGACUUUAGCGCUGCAGGAUAUCGACUGCAGU | – | – | 9 | 10.1
CUAGAAAGGACAGGAUAUCGGGAUCGAACACCCGACAUGAGGAUCACCCAUGUCGCAAAUGAUAGCGAGAAGGGUCGGACACAA | 57 | 18.6 | – | –
CUAGCGGAUGUAGGAUAUCGGACUGUUUCAGUCUGAGAAGGACAUGAGGAUCACCCAUGUAUUGCUGCGUGAGUAGCACGCUAG | – | – | 19.1 | 30.2
CUAUGCGGAAUAGGAUAUUCAUUCAUGAGGAUAGAAGAAGGGUUACAUGAGGAUCACCCAUGUAUACACAUGAGGAUCCCUUAC | – | – | 162 | 181
CUAUUAUGUGUAGGAUAUGCAUAUUAUUAUUAUGCAGAAGGACAUGAGGAUCACCCAUGUAUAUUAUUAUUAUAUAUUAUAUAU | – | – | 10.7 | 11.6
CUAUUCCGAGGAUAUACAUGAGGAUCACCCAUGUCGGGCCUCCGCGUUUCGCGCCUCAGUAGAAGGCGGGUUUC | – | – | 20.4 | 25.9
CUAUUGUGAGGAUAUCAGUAGUAAUACAAUAGUAUUACUACUGAGAAGGCACAUGAGGAUCACCCAUGUUCCUU | – | – | 14.1 | 32.8
CUCACUCCAAAGAGCGCGUCUGCCUGAGAAGGGUGCUAAUUAAUUACAUGAGGAUCACCCAUGUCACAGGAUAUCAGGGUCGCU | 622 | 230 | – | –
CUCAGACAUGAGGAUCACCCAUGUUAGGAUAUAUAAAAGAGCGGCAGAGCGCUCUUCCAUAGAAGGAGCAGUGU | – | – | 27.2 | 27.7
CUCAUGAGAGGAUAUACAUGAGGAUCACCCAUGUGGUUAUCUCCUCGGGCUCCAUUACGUAGAAGGCUCAUUUG | – | – | 33.9 | 90.6
CUCAUGUCAGGAUAUCAGUAGUAAAAAAAUAAAAUUACUACUGAGAAGGGACAUGAGGAUCACCCAUGUCCUGG | – | – | 95.8 | 17.9
CUCAUGUCAGGAUAUUAAGUCCGUAGCCUAUGGCUGCAACAUGAGAAGGGACAUGAGGAUCACCCAUGUCGGGA | – | – | 47.5 | 76.8
CUCAUGUGAGGAUAUAGUGCGUCUUCUAUUAUUAUUGAGUACUAGAAGGCACAUGAGGAUCACCCAUGUAGCAC | – | – | 53.4 | 54.3
CUCAUGUGAGGAUAUGUACAGAAAAAAAUGGGUGAAACUGUACAGAAGGCACAUGAGGAUCACCCAUGUGCCUU | – | – | 24.3 | 12.2
CUCCAGCAAGGAUAUACAUGAGGAUCACCCAUGUAAAGACAAGAGUUGGGAGACGCAUGUAGAAGGUGCACAUC | – | – | 38.2 | 69
CUCCUACAUGAGGAUCACCCAUGUCAGGAUAUCUCAGUGGUACCUAAAUUUACCACCCAGAGAAGGGACGUGCA | – | – | 13.3 | 17.7
CUCUAGCUCACAGGAUAUGGGUGUCGACGAUGCCCAGAAGGGUGAUUUGGCACAUGAGGAUCACCCAUGUGGGCGCUUGAAUAU | 44.5 | 94.3 | – | –
CUCUCACAUGAGGAUCACCCAUGUCCACCUCCGUGAGGAUAUAGAUAAUAAAUACAUUUACUAGAAGGCGCAUCCC | 285 | 298 | – | –
CUCUUGUAAGGAUAUCUGACAAGUGACGAAAGUCACAGUUCAGAGAAGGUACAUGAGGAUCACCCAUGUAGAAC | – | – | 76.7 | 64.4
CUCUUGUAAGGAUAUGCUGCUCGUCACGAAAGUGAUGAGUAGCAGAAGGUACAUGAGGAUCACCCAUGUAAAUA | – | – | 111 | 34.9
CUCUUGUCAGGAUAUUAUGGACGAAGGCAGGGCCGCGUCAGUGAGAAGGGACAUGAGGAUCACCCAUGUAAAAU | – | – | 97.8 | 74.6
CUGAUGUGAGGAUAUCGGACUACGGCCAGGCCGCUAGCAUACGAGAAGGCACAUGAGGAUCACCCAUGUGAGAA | – | – | 13.3 | 42.7
CUGAUGUGAGGAUAUCGGGCUACAGGACUGCUGCUAGCAAACGAGAAGGCACAUGAGGAUCACCCAUGUGAGAG | – | – | 18.1 | 25.4
